Results taken from ChEMBL document CHEMBL2396592, “Discovery of Dap-3 polymyxin analogues for the treatment of multidrug-resistant Gram-negative nosocomial infections” (J Med Chem, 2013).
Converted amounts (≈) assume the structure as drawn. *1 amine or outer side, *2 acyl side, *3 side chain or, on linkers, in order; H or OH if unused. Where a SMILES comes first, the peptide text is derived from it. Bridges are numbered along the chain shown (N, C = ends). [ ]: non-standard residue; d: D form. The star is where a group is joined. X16 = COc1cc(C(=O)*)cc(-c2ccccc2)n1; X10 = O=C(c1ccnc(-c2ccccc2Cl)c1)*; X14 = O=C(c1ccc(Oc2ccccc2)nc1)*; X3 = O=C(c1cncc(-c2ccccc2)c1)*; X18 = c1ccc(-c2cccc(N*)c2)cc1; Dab = NCC[C@H](N)C(=O)O; Dap = NC[C@H](N)C(=O)O; CO = O=C([*:1])[*:2]

Assays:
Pseudomonas aeruginosa [1] = experiment: Antibacterial activity against polymyxin-resistant Pseudomonas aeruginosa clinical isolate 1646 assessed as growth inhibition by broth microdilution method; type: functional
Procedure, shortened: (§1)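 Test strain PA-1646 is a P. aeruginosa isolate with a mutated PmrAB two-component system. The system is constitutively active, so the modified lipid A moiety is constantly expressed on the cell surface, giving a polymyxin-resistant phenotype.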

Escherichia coli = experiment: Antibacterial activity against polymyxin-sensitive Escherichia coli isolate 1 assessed as growth inhibition by broth microdilution method; type: functional
Klebsiella pneumoniae = experiment: Antibacterial activity against polymyxin-sensitive ESBL-positive Klebsiella pneumoniae clinical isolate 3700 assessed as growth inhibition by broth microdilution method; type: functional
[2] = Cytotoxicity against human RPTEC after 24 hrs by LDH assay; type: cell-based; settings: RPTEC cells, read-out: TC50
Procedure, shortened: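 Primary human renal proximal tubule epithelial cells in REGM (EGF, hydrocortisone, epinephrine, insulin, T3, transferrin, gentamycin/amphotericin-B, FBS). After 72 h of growth at 37 °C, 5% CO2, cells were exposed for 24 h to aqueous compound at 100, 67, 44, 30, 20 and 13 μM. LDH release into the supernatant was measured by kit and TC50 (μM) derived, with PMB and PMBN as controls.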

Pseudomonas aeruginosa [3] = experiment: Bactericidal activity against polymyxin-resistant Pseudomonas aeruginosa clinical isolate 1646; type: functional; procedure, shortened: as §1
Pseudomonas aeruginosa [4] = experiment: Antibacterial activity against polymyxin-sensitive Pseudomonas aeruginosa 1401 assessed as growth inhibition by broth microdilution method; type: functional
Procedure, shortened: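 CLSI broth microdilution MIC against P. aeruginosa 1401 (PA01) and 1402 (UC12120), the two strains used in the mouse thigh model.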

Acinetobacter baumannii [5] = experiment: Antibacterial activity against polymyxin-sensitive Acinetobacter baumannii clinical isolate 3167 assessed as growth inhibition by broth microdilution method; type: functional
Acinetobacter baumannii [6] = experiment: Antibacterial activity against polymyxin-resistant Acinetobacter baumannii clinical isolate 1649 assessed as growth inhibition by broth microdilution method; type: functional
Acinetobacter baumannii [7] = experiment: Bactericidal activity against polymyxin-resistant Acinetobacter baumannii clinical isolate 1649; type: functional

SMILES | MIC (Pseudomonas aeruginosa [1]) | MIC (Escherichia coli) | MIC (Klebsiella pneumoniae) | CC50 at 24 h [2] | MBC (Pseudomonas aeruginosa [3]) | MIC (Pseudomonas aeruginosa [4]) | MIC (Acinetobacter baumannii [5]) | MIC (Acinetobacter baumannii [6]) | MBC (Acinetobacter baumannii [7])
CC(C)C[C@@H]1NC(=O)[C@@H](Cc2ccccc2)NC(=O)[C@H](CCN)NC(=O)[C@@H](NC(=O)[C@H](CN)NC(=O)[C@@H](NC(=O)[C@H](CCN)NC(=O)Nc2cccc(-c3ccccc3)c2)[C@@H](C)O)CCNC(=O)[C@H]([C@@H](C)O)NC(=O)[C@H](CCN)NC(=O)[C@H](CCN)NC1=O ({X18-CO}-[Dab]T[Dap][Dab][Dab][dF]L[Dab][Dab]T; lactam 4-C) | 1 µg/mL | 0.25 µg/mL | 0.25 µg/mL | 15 µM | 1 µg/mL (≈ 0.804 µM) | 0.5 µg/mL | 0.25 µg/mL | 4 µg/mL | 4 µg/mL (≈ 3.21 µM)
CC(C)C[C@@H]1NC(=O)[C@@H](Cc2ccccc2)NC(=O)[C@H](CCN)NC(=O)[C@@H](NC(=O)[C@H](CN)NC(=O)[C@@H](NC(=O)[C@H](CCN)NC(=O)c2ccc(Oc3ccccc3)nc2)[C@@H](C)O)CCNC(=O)[C@H]([C@@H](C)O)NC(=O)[C@H](CCN)NC(=O)[C@H](CCN)NC1=O (X14-[Dab]T[Dap][Dab][Dab][dF]L[Dab][Dab]T; lactam 4-C) | 4 µg/mL | 0.25 µg/mL | 0.25 µg/mL | 61 µM | 16 µg/mL (≈ 12.8 µM) | 1 µg/mL | 0.25 µg/mL | 2 µg/mL | 4 µg/mL (≈ 3.21 µM)
COc1cc(C(=O)N[C@@H](CCN)C(=O)N[C@H](C(=O)N[C@@H](CN)C(=O)N[C@H]2CCNC(=O)[C@H]([C@@H](C)O)NC(=O)[C@H](CCN)NC(=O)[C@H](CCN)NC(=O)[C@H](CC(C)C)NC(=O)[C@@H](Cc3ccccc3)NC(=O)[C@H](CCN)NC2=O)[C@@H](C)O)cc(-c2ccccc2)n1 (X16-[Dab]T[Dap][Dab][Dab][dF]L[Dab][Dab]T; lactam 4-C) | 1 µg/mL | 0.25 µg/mL | 0.25 µg/mL | 24 µM | 1 µg/mL (≈ 0.793 µM) | 0.5 µg/mL | 0.5 µg/mL | 4 µg/mL | 4 µg/mL (≈ 3.17 µM)
CC(C)C[C@@H]1NC(=O)[C@@H](Cc2ccccc2)NC(=O)[C@H](CCN)NC(=O)[C@@H](NC(=O)[C@H](CN)NC(=O)[C@@H](NC(=O)[C@H](CCN)NC(=O)c2ccnc(-c3ccccc3Cl)c2)[C@@H](C)O)CCNC(=O)[C@H]([C@@H](C)O)NC(=O)[C@H](CCN)NC(=O)[C@H](CCN)NC1=O (X10-[Dab]T[Dap][Dab][Dab][dF]L[Dab][Dab]T; lactam 4-C) | 4 µg/mL | 0.125 µg/mL | 0.25 µg/mL | 86 µM | 16 µg/mL (≈ 12.6 µM) | 0.5 µg/mL | 0.25 µg/mL | 1 µg/mL | 1 µg/mL (≈ 0.791 µM)
CC(C)C[C@@H]1NC(=O)[C@@H](Cc2ccccc2)NC(=O)[C@H](CCN)NC(=O)[C@@H](NC(=O)[C@H](CN)NC(=O)[C@@H](NC(=O)[C@H](CCN)NC(=O)c2cncc(-c3ccccc3)c2)[C@@H](C)O)CCNC(=O)[C@H]([C@@H](C)O)NC(=O)[C@H](CCN)NC(=O)[C@H](CCN)NC1=O (X3-[Dab]T[Dap][Dab][Dab][dF]L[Dab][Dab]T; lactam 4-C) | 2 µg/mL | 0.125 µg/mL | 0.25 µg/mL | 56 µM | 4 µg/mL (≈ 3.25 µM) | 0.5 µg/mL | 0.25 µg/mL | 4 µg/mL | 4 µg/mL (≈ 3.25 µM)
